In experiment [1] the test system is Pseudomonas aeruginosa. The experiment can be described thus: Antibacterial activity against Pseudomonas aeruginosa PAO1 expressing green fluorescence protein assessed as inhibition of biofilm formation measured as reduction in mean thickness of biofilm at 400 uM after 24 hrs by confocal laser scanning microscopic analysis relative to control. In kind it is functional.

Experiment [2] has as its target T1, HTH-type quorum-sensing regulator RhlR (Pseudomonas aeruginosa (strain ATCC 15692 / PAO1 / 1C / PRS 101 / LMG12228)) (UniProt P54292).
T1 sequence (whole entry): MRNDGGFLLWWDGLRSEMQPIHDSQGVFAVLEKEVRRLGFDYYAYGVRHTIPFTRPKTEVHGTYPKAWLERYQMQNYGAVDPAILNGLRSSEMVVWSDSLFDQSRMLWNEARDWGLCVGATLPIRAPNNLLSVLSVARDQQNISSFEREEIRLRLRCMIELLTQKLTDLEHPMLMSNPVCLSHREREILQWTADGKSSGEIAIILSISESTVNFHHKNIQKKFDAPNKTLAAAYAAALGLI
Briefly: Agonist activity at RhlR in Pseudomonas aeruginosa PAO1 expressing RhlI assessed as stimulation of GFP production at 300 uM after 24 hrs by fluorescence assay relative to control. Summed up:
(§1)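 PAO1 (prhlI-LVAgfp) grown in M9 with 300 µg/mL carbenicillin to OD600 0.1, exposed to compound at 50, 150 or 300 µM for 24 h at 37 °C with shaking at 250 rpm. Fluorescence read at ex 500/em 540 nm, M9 background subtracted, divided by OD600 and normalized to the BF-free control. Four replicates.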

The target of experiment [3] is T1, HTH-type quorum-sensing regulator RhlR (Pseudomonas aeruginosa (strain ATCC 15692 / PAO1 / 1C / PRS 101 / LMG12228)). The experiment can be described thus: Agonist activity at RhlR in Pseudomonas aeruginosa PAO1 expressing RhlI assessed as stimulation of GFP production at 150 uM after 24 hrs by fluorescence assay relative to control. In short, it runs like this:
as §1

For experiment [4], the system named is Pseudomonas aeruginosa. Briefly: Antibacterial activity against Pseudomonas aeruginosa PAO1 assessed as inhibition of biofilm formation incubated for 24 hrs followed by compound-washout measured after 30 mins by crystal-violet staining-based colorimetric assay. It counts as functional, organism-based. In short, it runs like this: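 P. aeruginosa subcultured at OD600 0.1 in LB with compound (DMSO stock) in 96-well polystyrene plates, stationary, 37 °C, 24 h. Wells washed and dried 30 min, stained with 0.1% crystal violet for 30 min, washed, dye solubilized in 95% EtOH, A540 read. Values are (sample − medium)/(DMSO control − medium) × 100. Four replicates.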

Experiment [5] addresses T2, Transcriptional activator protein LasR (Pseudomonas aeruginosa (strain ATCC 15692 / PAO1 / 1C / PRS 101 / LMG12228)) (UniProt P25084).
T2 sequence (whole entry): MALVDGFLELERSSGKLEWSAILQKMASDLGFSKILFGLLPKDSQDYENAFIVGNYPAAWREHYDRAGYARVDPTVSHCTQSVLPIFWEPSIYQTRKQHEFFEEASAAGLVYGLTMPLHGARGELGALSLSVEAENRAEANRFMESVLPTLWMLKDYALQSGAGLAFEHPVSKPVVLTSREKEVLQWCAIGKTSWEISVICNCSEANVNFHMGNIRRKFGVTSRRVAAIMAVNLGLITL
The experiment can be described thus: Antagonist activity at LasR in Pseudomonas aeruginosa PAO1 expressing LasI assessed as inhibition of GFP production at 50 to 300 uM after 24 hrs by fluorescence assay relative to control.

The subject of experiment [6] is Pseudomonas aeruginosa. The experiment can be described thus: Antibacterial activity against Pseudomonas aeruginosa PAO1 expressing green fluorescence protein assessed as inhibition of biofilm formation measured as reduction in biomass at 400 uM after 24 hrs by confocal laser scanning microscopic analysis relative to control. It counts as functional. The note with it: PAO1, 24 h.

Experiment [7] deals with Pseudomonas aeruginosa. The experiment can be described thus: Antibacterial activity against Pseudomonas aeruginosa PAO1 expressing green fluorescence protein assessed as inhibition of biofilm formation at 400 uM after 24 hrs by confocal laser scanning microscopic analysis. It counts as functional, organism-based. In short, it runs like this: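 PA01-GFP (pSMC2; grown in LB with 300 µg/mL carbenicillin) formed biofilms on stainless-steel coupons with 400 µM compound, static, 37 °C, 24 h. Coupons rinsed three times in 0.9% saline, then imaged by CLSM.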

Experiment [8] deals with T2, Transcriptional activator protein LasR (Pseudomonas aeruginosa (strain ATCC 15692 / PAO1 / 1C / PRS 101 / LMG12228)). Briefly: Antagonist activity at LasR in Pseudomonas aeruginosa PAO1 expressing LasI assessed as inhibition of GFP production at 300 uM after 24 hrs by fluorescence assay relative to control.
The target of experiment [9] is T1, HTH-type quorum-sensing regulator RhlR (Pseudomonas aeruginosa (strain ATCC 15692 / PAO1 / 1C / PRS 101 / LMG12228)). Briefly: Agonist activity at RhlR in Pseudomonas aeruginosa PAO1 expressing RhlI assessed as effect on GFP production at 50 to 300 uM after 24 hrs by fluorescence assay relative to control. Summed up: as §1
Experiment [10] deals with T2, Transcriptional activator protein LasR (Pseudomonas aeruginosa (strain ATCC 15692 / PAO1 / 1C / PRS 101 / LMG12228)). The experiment can be described thus: Antagonist activity at LasR in Pseudomonas aeruginosa PAO1 expressing LasI assessed as inhibition of GFP production at 50 to 150 uM after 24 hrs by fluorescence assay.
For experiment [11], the system named is Pseudomonas aeruginosa. Briefly: Inhibition of quorum sensing system in Pseudomonas aeruginosa PAO-JP2 assessed as reduction of elastase B production after 24 hrs by congo-red staining-based assay. In short, it runs like this: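 PAO-JP2 grown in PTSB at 37 °C, subcultured at OD600 0.05 with 5 µM 3-oxo-C12-HSL and 10 µM C4-HSL ± compound, shaken at 250 rpm for 24 h. Filtered supernatant (100 µL) incubated with Elastin-Congo red (4.5 mg in 900 µL Tris-HCl pH 7.2, 1 mM CaCl2) for 24 h at 37 °C, stopped with EDTA. A490 read minus bacteria-free blank, normalized to control. Four replicates.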

SMILES strings stand for the structures. Activity calls are given as the source filed them. No cut-off for these calls is given here.

The inhibition is how much of the control response was suppressed. By IC50 is commonly meant the concentration that gives 50% inhibition.

Consider `O=C1C=C2CCC(Br)=C2O1`, for which, in the experiment on Pseudomonas aeruginosa [1], the inhibition result is “inactive”. Further, the Activity came to 165% in experiment [2] and 82.6% in [3]. Besides, the 50% inhibitory concentration (IC50) with Pseudomonas aeruginosa [4] was more than 400 µM. For the same molecule, the inhibition entry (in [5]; with Pseudomonas aeruginosa [7]) was “Active” in each case. In the experiment on Pseudomonas aeruginosa [6], the inhibition at 400 µM was found to be 53%.

In the case of `O=C1C=C2CCCCC(Br)=C2O1`, the inhibition in experiment [8] is 69%. Also, in experiment [9], the result was inactive. Moreover, in the experiment with Pseudomonas aeruginosa [4], the IC50 turned out to be 140 µM. The inhibition result (in [10]; in the experiment with Pseudomonas aeruginosa [7]) was “Active” each time. Also, the inhibition at 400 µM in the experiment with Pseudomonas aeruginosa [6] worked out at 50%.

With `O=C1C=C2CCCC(Br)=C2O1`, the inhibition in [8] was 78%; in the experiment on Pseudomonas aeruginosa [11], “Dose-dependent effect”. The inhibition at 400 µM in the experiment on Pseudomonas aeruginosa [1] (PAO1, 24 h) was 60%; in the experiment on Pseudomonas aeruginosa [6], 71%. In [9], the outcome was inactive. The IC50 in the experiment on Pseudomonas aeruginosa [4] was 146 µM. The inhibition entry (in experiment [10]; in the experiment with Pseudomonas aeruginosa [7]) was “Active” in each case.
